Reference: ChEMBL document CHEMBL4257520, “Design, synthesis and bioactivity investigation of tetrandrine derivatives as potential anti-cancer agents” (Medchemcomm, 2018)

What was measured:
[1] = Antiproliferative activity against human WM9 cells after 48 hrs by MTT assay; assay type: functional, cell-based; settings: WM9, 48 h
Procedure, shortened: (§1)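 MTT assay on human cancer lines held at 37 °C, 95% humidity, 5% CO2. Cells were exposed to compounds at 20.0–0.5 μM for 48 h, then washed twice with PBS. MTT (5 mg mL–1 in PBS) was added for 4 h at 37 °C, the formazan was dissolved in DMSO, and A490 was read. IC50 comes from replicate wells over three independent experiments.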

HEL = assay: Antiproliferative activity against HEL cells after 48 hrs by MTT assay; assay type: functional, cell-based; settings: Homo sapiens; procedure, shortened: as §1
L02 = assay: Cytotoxicity against human HL7702 cells after 48 hrs by MTT assay; assay type: cell-based; settings: L02, 48 h
Procedure, shortened: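 Normal human liver HL7702 cells were assessed by MTT assay, with formazan absorbance as the read-out, to give an IC50 for cytotoxicity.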

MDA-MB-231 = assay: Antiproliferative activity against human MDA-MB-231 cells after 48 hrs by MTT assay; assay type: functional, cell-based; settings: MDA-MB-231, 48 h; procedure, shortened: as §1
PC-3 = assay: Antiproliferative activity against human PC3 cells after 48 hrs by MTT assay; assay type: functional, cell-based; settings: PC-3, 48 h; procedure, shortened: as §1
K562 = assay: Antiproliferative activity against human K562 cells after 48 hrs by MTT assay; assay type: functional, cell-based; settings: K562, 48 h; procedure, shortened: as §1

IC50 (MDA-MB-231) [µM] | IC50 (PC-3) [µM] | IC50 (K562) [µM] | SMILES | IC50 [1] [µM] | IC50 (HEL) [µM] | IC50 (L02) [µM]
6.37 | 1.94 | 1.78 | COc1cc(NS(=O)(=O)c2cccc([N+](=O)[O-])c2)c2cc1Oc1ccc(cc1)C[C@H]1c3cc(c(OC)cc3CCN1C)Oc1c(OC)c(OC)cc3c1[C@H](C2)N(C)CC3 | 3.36 | 2.17 | 10.1
5.43 | 5.46 | 6.76 | COc1cc(NS(=O)(=O)c2c(C(C)C)cc(C(C)C)cc2C(C)C)c2cc1Oc1ccc(cc1)C[C@H]1c3cc(c(OC)cc3CCN1C)Oc1c(OC)c(OC)cc3c1[C@H](C2)N(C)CC3 | 2.13 | 5.31 | 32.1
7.89 | 5.89 | 5.84 | COc1cc(NS(=O)(=O)c2ccccc2F)c2cc1Oc1ccc(cc1)C[C@H]1c3cc(c(OC)cc3CCN1C)Oc1c(OC)c(OC)cc3c1[C@H](C2)N(C)CC3 | 4.19 | 3.04 | 16.3
6.84 | 5.76 | 5.95 | COc1cc(NS(=O)(=O)c2ccc(Cl)nc2)c2cc1Oc1ccc(cc1)C[C@H]1c3cc(c(OC)cc3CCN1C)Oc1c(OC)c(OC)cc3c1[C@H](C2)N(C)CC3 | 7.93 | 6.01 | 19.5
6.26 | 4.3 | 1.39 | COc1cc(NS(=O)(=O)c2cccc3cccnc23)c2cc1Oc1ccc(cc1)C[C@H]1c3cc(c(OC)cc3CCN1C)Oc1c(OC)c(OC)cc3c1[C@H](C2)N(C)CC3 | 4.53 | 2.85 | 12.7
5.67 | 3.37 | 3.57 | COc1cc(NS(C)(=O)=O)c2cc1Oc1ccc(cc1)C[C@H]1c3cc(c(OC)cc3CCN1C)Oc1c(OC)c(OC)cc3c1[C@H](C2)N(C)CC3 | 2.58 | 2.6 | 14.7
7.42 | 4.63 | 3.57 | COc1cc(NS(=O)(=O)c2ccccc2Cl)c2cc1Oc1ccc(cc1)C[C@H]1c3cc(c(OC)cc3CCN1C)Oc1c(OC)c(OC)cc3c1[C@H](C2)N(C)CC3 | 4.09 | 3.48 | 7.91
6.61 | 4.75 | 3.47 | COc1cc(NS(=O)(=O)c2ccc(NC(C)=O)cc2)c2cc1Oc1ccc(cc1)C[C@H]1c3cc(c(OC)cc3CCN1C)Oc1c(OC)c(OC)cc3c1[C@H](C2)N(C)CC3 | 3.31 | 10.8 | 17.5
7.48 | 4.44 | 3.07 | COc1cc(NS(=O)(=O)c2ccccc2)c2cc1Oc1ccc(cc1)C[C@H]1c3cc(c(OC)cc3CCN1C)Oc1c(OC)c(OC)cc3c1[C@H](C2)N(C)CC3 | 1.98 | 3.87 | 13.5
2.51 | 7.3 | 5.05 | COc1cc(NS(=O)(=O)c2ccccc2[N+](=O)[O-])c2cc1Oc1ccc(cc1)C[C@H]1c3cc(c(OC)cc3CCN1C)Oc1c(OC)c(OC)cc3c1[C@H](C2)N(C)CC3 | 3.26 | 5.72 | 16.2
4.81 | 2.97 | 2.67 | COc1cc(NS(=O)(=O)c2ccc(Cl)cc2)c2cc1Oc1ccc(cc1)C[C@H]1c3cc(c(OC)cc3CCN1C)Oc1c(OC)c(OC)cc3c1[C@H](C2)N(C)CC3 | 3.73 | 2.59 | 17.1
5.33 | 5.19 | 7.26 | CCCCS(=O)(=O)Nc1cc(OC)c2cc1C[C@H]1c3c(cc(OC)c(OC)c3Oc3cc4c(cc3OC)CCN(C)[C@H]4Cc3ccc(cc3)O2)CCN1C | 6.35 | 6.77 | 22.5
3.88 | 3.41 | 1.47 | COc1cc(NS(=O)(=O)c2cc(Cl)cc(Cl)c2)c2cc1Oc1ccc(cc1)C[C@H]1c3cc(c(OC)cc3CCN1C)Oc1c(OC)c(OC)cc3c1[C@H](C2)N(C)CC3 | 3.7 | 5.68 | 13.7
5.12 | 6.64 | 4.14 | CCCS(=O)(=O)Nc1cc(OC)c2cc1C[C@H]1c3c(cc(OC)c(OC)c3Oc3cc4c(cc3OC)CCN(C)[C@H]4Cc3ccc(cc3)O2)CCN1C | 4.03 | 6 | 12.5
9.86 | 5.31 | 5.36 | CC[C@]1(O)C[C@H]2CN(CCc3c([nH]c4ccccc34)[C@@](C(=O)OC)(c3cc4c(cc3OC)N(C=O)[C@H]3[C@@](O)(C(=O)OC)[C@H](OC(C)=O)[C@]5(CC)C=CCN6CC[C@]43[C@@H]65)C2)C1 [VINCRISTINE] | 4.28 | 5.97 | –
4.56 | 3.99 | 3.22 | COc1cccc(S(=O)(=O)Nc2cc(OC)c3cc2C[C@H]2c4c(cc(OC)c(OC)c4Oc4cc5c(cc4OC)CCN(C)[C@H]5Cc4ccc(cc4)O3)CCN2C)c1 | 4.11 | 8.59 | 28.2
5.25 | 4.86 | 3.19 | COc1cc(NS(=O)(=O)c2ccc(C(C)(C)C)cc2)c2cc1Oc1ccc(cc1)C[C@H]1c3cc(c(OC)cc3CCN1C)Oc1c(OC)c(OC)cc3c1[C@H](C2)N(C)CC3 | 4.07 | 9.58 | 26.2
5.6 | 3.98 | 3.72 | COc1cc(NS(=O)(=O)c2ccc(Br)cc2)c2cc1Oc1ccc(cc1)C[C@H]1c3cc(c(OC)cc3CCN1C)Oc1c(OC)c(OC)cc3c1[C@H](C2)N(C)CC3 | 8.51 | 3.83 | 9.38
3.81 | 3.47 | 1.46 | COc1cc(NS(=O)(=O)c2cccc(Br)c2)c2cc1Oc1ccc(cc1)C[C@H]1c3cc(c(OC)cc3CCN1C)Oc1c(OC)c(OC)cc3c1[C@H](C2)N(C)CC3 | 1.68 | 2.9 | 8.73
7.79 | 3.24 | 3.28 | COc1cc(NS(=O)(=O)c2ccc(F)cc2)c2cc1Oc1ccc(cc1)C[C@H]1c3cc(c(OC)cc3CCN1C)Oc1c(OC)c(OC)cc3c1[C@H](C2)N(C)CC3 | 4.33 | 1.57 | 12.1
7.12 | 4.44 | 4.03 | COc1cc(NS(=O)(=O)c2ccc([N+](=O)[O-])cc2)c2cc1Oc1ccc(cc1)C[C@H]1c3cc(c(OC)cc3CCN1C)Oc1c(OC)c(OC)cc3c1[C@H](C2)N(C)CC3 | 4.24 | 3.68 | 14.1
3.55 | 2.67 | 3 | COc1cc(N)c2cc1Oc1ccc(cc1)C[C@H]1c3cc(c(OC)cc3CCN1C)Oc1c(OC)c(OC)cc3c1[C@H](C2)N(C)CC3 | 6.36 | 6.66 | –
6.55 | 3.81 | 3.61 | COc1cc(NS(=O)(=O)c2ccc(C(F)(F)F)cc2)c2cc1Oc1ccc(cc1)C[C@H]1c3cc(c(OC)cc3CCN1C)Oc1c(OC)c(OC)cc3c1[C@H](C2)N(C)CC3 | 4.43 | 2.87 | 8.11
6.69 | 5.57 | 7.12 | COc1cc(NS(=O)(=O)C(F)(F)F)c2cc1Oc1ccc(cc1)C[C@H]1c3cc(c(OC)cc3CCN1C)Oc1c(OC)c(OC)cc3c1[C@H](C2)N(C)CC3 | 5.8 | 5.83 | 18.6
5.31 | 3.29 | 3.24 | COc1cc(NS(=O)(=O)c2c(C)cc(C)cc2C)c2cc1Oc1ccc(cc1)C[C@H]1c3cc(c(OC)cc3CCN1C)Oc1c(OC)c(OC)cc3c1[C@H](C2)N(C)CC3 | 4.16 | 4.81 | 21.2

SMILES | IC50 (MDA-MB-231) [µM] | IC50 (PC-3) [µM] | IC50 (K562) [µM] | IC50 [1] [µM] | IC50 (HEL) [µM] | IC50 (L02) [µM]
COc1ccc2cc1Oc1ccc(cc1)C[C@H]1c3cc(c(OC)cc3CCN1C)Oc1c(OC)c(OC)cc3c1[C@H](C2)N(C)CC3 [FANCHININ] | 8.94 | 5.86 | 11.8 | 6.1 | 7.45 | 44.2
COc1cc([N+](=O)[O-])c2cc1Oc1ccc(cc1)C[C@H]1c3cc(c(OC)cc3CCN1C)Oc1c(OC)c(OC)cc3c1[C@H](C2)N(C)CC3 | 11.3 | 6.81 | 9.05 | 12.1 | 7.36 | –
